ChEMBL document CHEMBL4340573, “New pyrazolopyrimidine derivatives as Leishmania amazonensis arginase inhibitors” (Bioorg Med Chem, 2019)
Active and inactive are the calls of the source. The calls are words filed in the database; no cut-off is given here.

Assays:
[1] = (§1) Cytotoxicity against Swiss mouse peritoneal macrophages assessed as reduction in cell viability incubated for 48 hrs by MTT assay; assay type: cell-based, Peritoneal macrophage; settings: Swiss, peritoneal macrophages, read-out: LC50
In short: (§2)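 Peritoneal cells harvested in RPMI 96 h after 3% thioglycolate (1 mL) in male Swiss mice (18-20 g). Plated at 10^5 cells/well in RPMI 1640 with 10% FBS and 2 mM glutamine. After 24 h, exposed to compound up to 200 µM, 48 h, 37 °C, 5% CO2. MTT 0.45 mg/mL added for 4 h, OD at 570. LC50 derived; at least 2 runs in triplicate.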

Leishmania amazonensis [2] = test: Antileishmanial activity against Leishmania amazonensis LTB0016 amastigotes assessed as induction of parasite morality at 30 uM incubated for 48 hrs by Alamar blue dye based assay relative to control; assay type: functional; settings: LTB0016, 48 h
In short: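 Amastigotes purified by mechanical dissociation in RPMI from paw skin lesions of male Swiss Webster mice 30 days after subcutaneous infection with 10^6 amastigotes. Parasites at 10^6/well exposed 48 h at 32 °C, 5% CO2, with compound up to 30 µM (DMSO ≤0.6% final). Then 24 h with 10% AlamarBlue, OD read at 570-600 nm; pentamidine as reference.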

Arginase [3] = target: T1, Arginase (Leishmania amazonensis, UniProt O96394); test: Inhibition of recombinant Leishmania amazonensis arginase expressed in Escherichia coli using L-arginine as substrate
In short: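 Recombinant E. coli-expressed LaARG was run with L-arginine at 25, 50 and 100 mM separately. Inhibitor was 200 to 0.05 µM by 4-fold serial dilution, in triplicate in two independent experiments. IC50 came from nonlinear sigmoidal regression of log dose versus enzyme activity; reported IC50 values are at 50 mM substrate.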

[4] = target: Arginase (Leishmania amazonensis) (UniProt O96394); test: Inhibition of recombinant Leishmania amazonensis arginase expressed in Escherichia coli at 100 uM using L-arginine as substrate relative to control
In short: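 Recombinant LaARG was expressed in E. coli. Single-point screen: 100 µM compound with 50 mM L-arginine in 50 mM CHES, pH 9.5. DMSO stocks (70 mM) were diluted to 1 mM in deionized water before assay. Run in triplicate in two independent experiments.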

Peritoneal macrophage = test: as §1; assay type: cell-based; settings: peritoneal macrophage, 48 h; in short: as §2
Arginase [5] = target: T1, Arginase; test: Non-competitive inhibition of Leishmania amazonensis arginase using L-arginine as substrate incubated for 15 mins
[6] = target: Arginase (Leishmania amazonensis) (UniProt O96394); test: Uncompetitive inhibition of recombinant Leishmania amazonensis arginase expressed in Escherichia coli assessed as dissociation constant for ternary complex enzyme-substrate-inhibitor using L-arginine as substrate by Dixon or Cornish-Bowden plot analysis
In short: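 Kinetics on recombinant LaARG used L-arginine at 25, 50 and 100 mM, each with three inhibitor concentrations. Points are the mean of three independent experiments run in duplicate. Mechanism came from linear-regression Dixon and Cornish-Bowden plots. Kis (ESI complex dissociation constant) was taken from the intersection of lines on the Cornish-Bowden plot.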

[7] = target: Arginase (Leishmania amazonensis) (UniProt O96394); test: Competitive inhibition of recombinant Leishmania amazonensis arginase expressed in Escherichia coli using 25 to 100 mM L-arginine levels
Leishmania amazonensis [8] = test: Antileishmanial activity against Leishmania amazonensis LTB0016 amastigotes assessed as induction of parasite morality incubated for 48 hrs by Alamar blue dye based assay relative to control; assay type: functional, organism-based; settings: LTB0016, 48 h
In short: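 Free amastigotes (LTB0016) were purified by mechanical dissociation in RPMI from paw skin lesions of male Swiss Webster mice 30 days after s.c. infection with 10^6 amastigotes. Parasites at 10^6/well were exposed to compounds up to 30 µM for 48 h at 32 °C in 5% CO2. AlamarBlue (10%) was then added for 24 h at 32 °C and OD read at 570-600 nm. Final DMSO was ≤0.6%.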

`NC(=S)NNc1ncnc2c1cnn2-c1ccc(Cl)cc1` gave a CC50 at 48 h [1] greater than 200 µM, a mortality at 30 µM (Leishmania amazonensis [2]) of 20 to 30% and an IC50 (Arginase [3]) greater than 100 µM. It also gave an inhibition [4] of 46%.
In the case of `Cc1ccc(-n2ncc3c(NNC(N)=S)ncnc32)cc1`, the LC50 (Peritoneal macrophage) is reported as “Nd(Insoluble)”, the IC50 (Arginase [3]) is reported as greater than 100 µM and the inhibition [4] is reported as 42.2%.
For `NC(=S)NNc1ncnc2c1cnn2-c1ccc(F)cc1`, the CC50 at 48 h [1] was greater than 200 µM, the mortality at 30 µM (Leishmania amazonensis [2]) was 20 to 30% and the IC50 (Arginase [3]) was greater than 100 µM. For the same compound, the inhibition [4] was 36.4%.
Work on `Cc1cc(NNC(N)=S)n2nc(C(F)(F)F)nc2n1` yielded an IC50 (Arginase [5]) of 16.5 µM, a Ki (Arginase [5]) of 17 µM and a CC50 at 48 h [1] greater than 200 µM. For the same compound, the K [6] was 17 µM, the mortality at 30 µM (Leishmania amazonensis [2]) was 20 to 30% and the IC50 (Arginase [3]) was 16.5 µM. For the same compound, the inhibition [4] was 81%.
For `NC(=S)NNc1ncnc2c1cnn2-c1ccccc1`, the CC50 at 48 h [1] was greater than 200 µM, the K [6] was 8.5 µM and the mortality at 30 µM (Leishmania amazonensis [2]) was 20 to 30%. The IC50 (Arginase [3]) was 12 µM, the inhibition [4] was 74.3% and the inhibition [7] was “inactive”.
In the case of `N#Cc1ccc(-n2ncc3c(NNC(N)=S)ncnc32)cc1`, the LC50 (Peritoneal macrophage) is reported as “Nd(Insoluble)”, the IC50 (Arginase [3]) is reported as 100 µM and the inhibition [4] is reported as 59.8%.
`N=C(N)c1ccc(OCCCCCOc2ccc(C(=N)N)cc2)cc1` [PENTAMIDINE] gave a CC50 at 48 h [1] of 17.2 µM and an EC50 (Leishmania amazonensis [8]) of 0.8 µM.
In the case of `NC(=S)NNc1ncnc2c1cnn2-c1ccc(C(F)(F)F)cc1`, the CC50 at 48 h [1] is reported as greater than 200 µM, the K [6] is reported as 29 µM and the mortality at 30 µM (Leishmania amazonensis [2]) is reported as 20 to 30%. The IC50 (Arginase [3]) was 47 µM, the inhibition [4] was 73.8% and the inhibition [7] was “inactive”.
